This passage reports IC50 and EC50 results from ChEMBL document CHEMBL1145986, “Dual protein farnesyltransferase-geranylgeranyltransferase-I inhibitors as potential cancer chemotherapeutic agents” (J Med Chem, 2003).

Assay [1] has as its target T1, Geranylgeranyl transferase type I (Homo sapiens, UniProt P49354+P53609). The assay can be described thus: Concentration required to inhibit recombinant human geranylgeranyl transferase type I (GGTase-I) catalyzed incorporation of [3H]GGPP to the C-terminus of human K-Ras. Type of assay: protein-complex assay. Put shortly: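 Human GGTase-I transferring [3H]GGPP onto a biotinylated peptide matching the human K-Ras C-terminus. IC50 is the concentration giving 50% inhibition of incorporation. For the GGPP-competition check, IC50 was also determined at 20, 100 and 500 nM GGPP. Data with n > 2 are given as mean ± SEM.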

Assay [2] deals with T2, Protein farnesyltransferase (Homo sapiens, UniProt P49354+P49356). In words: Inhibition of hDJ2 protein farnesylation. Type of assay: functional. The essentials:
(§1)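 PSN-1 pancreatic carcinoma cells were exposed to inhibitor for 24 h. Lysates were run on SDS-PAGE and Western blotted with antibodies to hDJ2, Rap1a or K-Ras. Unprocessed and prenylated forms were told apart by their different electrophoretic mobility.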

In assay [3] the target is Protein farnesyl/geranylgeranyl transferase (Homo sapiens, UniProt P49354+P49356+P53609). The assay can be described thus: Inhibition of K-Ras processing, farnesylation and/or geranylgeranylation in human PSN1 cells. Type of assay: functional, cell-based. The essentials:
as §1

In assay [4] the target is T2, Protein farnesyltransferase. In words: Concentration required to inhibit recombinant human farnesyltransferase (FTase) catalyzed incorporation of [3H]FPP into recombinant Ras-CVIM. In kind it is protein-complex assay.
The target in assay [5] is T1, Geranylgeranyl transferase type I. In words: Inhibition of Rap1a protein geranylgeranylation in human PSN1 cells. In kind it is functional, cell-based. The essentials:
as §1

Turning to `CN1CCCC[C@@](CC2CC2)(c2cccc(Oc3cc([C@](C)(N)c4cncn4C)ccc3C#N)c2)C1=O`, the results for the half-maximal inhibitory concentration (IC50) in assay [1] and in assay [4] were 2.1 nM and 0.3 nM, respectively. For the same molecule, the figures for the EC50 in assay [2], in assay [3] and in assay [5] were 1.5 nM, 220 nM and 87 nM, respectively.
In the case of `CN1CCCCC(c2cccc(Oc3cc(Cn4ccnc4)ccc3C#N)c2)C1=O` (stereo unspecified), the IC50 (in general, the midpoint of a concentration-inhibition curve) was 560 nM in assay [1] and 61 nM in assay [4].
Taken in the same sequence, the figures for `CC[C@]1(c2cccc(Oc3cc(Cn4ccnc4)ccc3C#N)c2)CCCCN(C)C1=O` were 25 nM and 5.3 nM.
Taken in the same sequence, the figures for `N#Cc1ccc(Cn2ccnc2)cc1Oc1cccc(C2CCCCNC2=O)c1` (stereo unspecified) were 1200 nM and 41 nM.
Taken in the same sequence, the figures for `CN1CCCC[C@@H](c2cccc(Oc3cc([C@](C)(N)c4cncn4C)ccc3C#N)c2)C1=O` were 92 nM and 11 nM.
As for `CCC1(c2cccc(Oc3cc(C(N)c4cncn4C)ccc3C#N)c2)CCCCN(C)C1=O` (stereo unspecified), the IC50 in assay [1] is 8 nM; in assay [4], 0.19 nM.
For `CCC1(c2cccc(Oc3cc(Cn4ccnc4)ccc3C#N)c2)CCCCNC1` (stereo unspecified) the same measures were 280 nM and 100 nM.
Take `CN1CCCC[C@@](CCC(F)(F)F)(c2cccc(Oc3cc([C@](C)(N)c4cncn4C)ccc3C#N)c2)C1=O`: the IC50 in assay [1] came out at 2.5 nM; in assay [4], 0.19 nM. Besides, the EC50 (in general, the concentration at which the effect is half-maximal) in assay [2] was found to be 3.1 nM; in assay [3], 207 nM; in assay [5] it was 47 nM.
With `CCC1(c2cccc(Oc3cc(C(C)(O)c4cncn4C)ccc3C#N)c2)CCCCN(C)C1=O` (stereo unspecified), the IC50 in assay [1] came out at 13 nM; in assay [4], 1.2 nM.
On to `CC[C@@]1(c2cccc(Oc3cc([C@](C)(N)c4cncn4C)ccc3C#N)c2)CCCCN(C)C1=O`, for which the IC50 in assay [1] was 3.6 nM. The EC50 in assay [2] is 2.1 nM; in assay [3], 340 nM; in assay [5] it was 470 nM.
Turning to `CN1CCCC[C@@](C)(c2cccc(Oc3cc([C@](C)(N)c4cncn4C)ccc3C#N)c2)C1=O`, the IC50 in assay [1] turned out to be 30 nM; in assay [4] it was 0.41 nM. Also, the figures for the EC50 in assay [2], in assay [3] and in assay [5] were 26 nM, 3730 nM and 3990 nM, respectively.
For `CN1CCCC[C@@](CCC2CC2)(c2cccc(Oc3cc([C@](C)(N)c4cncn4C)ccc3C#N)c2)C1=O` the same measures were 0.81 nM, 0.18 nM, 11 nM, 1290 nM and greater than 1000 nM.
Taken in the same sequence, the figures for `CC[C@]1(c2cccc(Oc3cc([C@](C)(N)c4cncn4C)ccc3C#N)c2)CCCCN(C)C1=O` (stereo in doubt) were 4.5 nM, 1.5 nM, 11 nM, 1900 nM and 720 nM.
Taken in the same sequence, the figures for `CC[C@]1(c2cccc(Oc3cc([C@@](C)(N)c4cncn4C)ccc3C#N)c2)CCCCN(C)C1=O` were 54 nM, 7.6 nM, 120 nM, 8000 nM and 3200 nM.
In the case of `CCCC[C@@]1(c2cccc(Oc3cc([C@](C)(N)c4cncn4C)ccc3C#N)c2)CCCCN(C)C1=O`, the figures for the IC50 in assay [1] and in assay [4] were 1.4 nM and 0.12 nM, respectively. Moreover, the EC50 in assay [2] came to 4 nM; in assay [3] it was 320 nM; in assay [5], 250 nM.
Consider `CCC1(c2cccc(Oc3cc(C(C)(N)c4cncn4C)ccc3C#N)c2)CCCCN(C)C1=O` (stereo unspecified), for which the IC50 was 5.1 nM in assay [1] and 0.38 nM in assay [4].
For `CCC1(c2cccc(Oc3cc(Cn4ccnc4)ccc3C#N)c2)CCCCN(C(C)=O)C1` (stereo unspecified) the same measures were 8.9 nM and 1.9 nM.
For `CCC[C@@]1(c2cccc(Oc3cc([C@](C)(N)c4cncn4C)ccc3C#N)c2)CCCCN(C)C1=O`, the IC50 stood at 2.9 nM in assay [1] and 0.46 nM in assay [4]. Moreover, the EC50 in assay [2] was 0.9 nM; in assay [3] it was 100 nM; in assay [5], 220 nM.
Turning to `CC[C@@]1(c2cccc(Oc3cc(Cn4ccnc4)ccc3C#N)c2)CCCCN(C)C1=O`, the IC50 is 5.8 nM in assay [1] and 1.4 nM in assay [4].
For `CCC1(c2cccc(Oc3cc(Cn4ccnc4)ccc3C#N)c2)CCCCNC1=O` (stereo unspecified) the same measures were 20 nM and 1.3 nM.
For `CCC1(c2cccc(Oc3cc(Cn4ccnc4)ccc3C#N)c2)CCCCN(C)C1=O` (racemic) the same measures were 7.2 nM and 3 nM.
On to `CCC1(c2cccc(Oc3cc(C(=O)c4cncn4C)ccc3C#N)c2)CCCCN(C)C1=O` (stereo unspecified), for which the figures for the IC50 in assay [1] and in assay [4] were 10000 nM and 1800 nM, respectively.
With `CC[C@@]1(c2cccc(Oc3cc([C@@](C)(N)c4cncn4C)ccc3C#N)c2)CCCCN(C)C1=O` (stereo in doubt), the IC50 came to 13 nM in assay [1] and 0.36 nM in assay [4]. Further, the EC50 in assay [2] turned out to be 6 nM; in assay [3], 230 nM; in assay [5], 140 nM.
Turning to `CCC1(c2cccc(Oc3cc(C(O)c4cncn4C)ccc3C#N)c2)CCCCN(C)C1=O` (stereo unspecified), the IC50 stood at 17 nM in assay [1] and 2 nM in assay [4].
For `CCC1(c2cccc(Oc3cc(Cc4cncn4C)ccc3C#N)c2)CCCCN(C)C1=O` (stereo unspecified) the same measures were 10 nM and 0.6 nM.
`CCC1(c2cccc(Oc3cc(Cc4cnc[nH]4)ccc3C#N)c2)CCCCN(C)C1=O` (stereo unspecified): the IC50 in assay [1] turned out to be 12 nM; in assay [4] it was 13 nM.
